Test results reported in PMC11409854 (Chemical Science, 2024).
Values after ≈ are worked out from the molar mass of the structure shown. Values joined by “and” are separate entries in the source; they are usually repeats but may differ in a detail not shown here. Equal values may be shown once.

What was measured:
[1] = system: VIM-1 and IMP-1; conditions: cited from earlier work
[2] = system: NDM-1 and VIM-2; conditions: cited from earlier work
[3] = target: IMP-1 (Serratia marcescens, UniProt P52699); experiment: MBL inhibition, nitrocefin absorbance assay, IMP-1; format: biochemical
Sequence of IMP-1 (P52699 19-246, looked up, species assumed): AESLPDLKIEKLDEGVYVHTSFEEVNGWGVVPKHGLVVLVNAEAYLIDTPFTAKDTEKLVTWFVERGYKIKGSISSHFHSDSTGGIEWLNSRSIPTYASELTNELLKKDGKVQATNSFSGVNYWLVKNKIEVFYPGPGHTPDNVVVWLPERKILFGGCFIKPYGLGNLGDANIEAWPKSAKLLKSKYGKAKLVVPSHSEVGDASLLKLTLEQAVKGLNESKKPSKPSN
Method in brief: (§1)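 Absorbance inhibition assay for purified metallo-β-lactamases from a seven-enzyme panel. Nitrocefin served as substrate; enzyme hydrolysis of its β-lactam ring shifts the absorption spectrum, which is monitored by absorbance. IC50 was determined for the test compound.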

[4] = target: NDM-1 (Klebsiella pneumoniae, UniProt C7C422); experiment: MBL inhibition, nitrocefin absorbance assay, NDM-1; format: biochemical
Sequence of NDM-1 (C7C422 29-270, looked up): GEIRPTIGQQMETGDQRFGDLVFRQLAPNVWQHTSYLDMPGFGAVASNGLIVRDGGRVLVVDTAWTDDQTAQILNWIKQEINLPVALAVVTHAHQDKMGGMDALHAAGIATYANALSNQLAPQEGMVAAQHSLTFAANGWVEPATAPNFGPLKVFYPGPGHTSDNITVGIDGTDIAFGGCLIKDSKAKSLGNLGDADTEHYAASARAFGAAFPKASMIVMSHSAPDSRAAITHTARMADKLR
Method in brief: as §1

[5] = system: K. pneumoniae EN5136 (NDM-1, OXA-1, SHV); experiment: MIC / checkerboard assay, K. pneumoniae EN5136; format: cell-based; conditions: carbapenem alone
Method in brief: (§2)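 Carbapenem (meropenem or doripenem) MICs were determined in μg mL−1 against NDM-producing K. pneumoniae and E. coli isolates. Each was tested alone and in the presence of fixed test compound at 16 μg mL−1 (7 μM) or 32 μg mL−1 (14 μM). Fold change is the MIC with compound relative to carbapenem alone.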

[6] = system: K. pneumoniae R3934; experiment: Time-kill kinetics of carbapenem combinations; format: cell-based; conditions: carbapenem alone (meropenem 8 μg mL^−1, doripenem 2 μg mL^−1)
Method in brief: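 K. pneumoniae R3934 (NDM-1) was exposed to meropenem (4 or 8 μg mL−1) or doripenem (0.5 or 1 μg mL−1) with the test compound at 32 μg mL−1. Controls were untreated cultures and carbapenem alone (meropenem 8, doripenem 2 μg mL−1). Viable counts (Log CFU mL−1) were taken at 2, 4, 6 and 24 h; <50 CFU mL−1 was flagged.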

[7] = system: K. pneumoniae BAA2146 (NDM-1); experiment: MIC / checkerboard assay, K. pneumoniae BAA2146; format: cell-based; conditions: carbapenem alone
Method in brief: as §2

[8] = system: K. pneumoniae R3934 (NDM-1); experiment: MIC / checkerboard assay, K. pneumoniae R3934; format: cell-based; conditions: carbapenem alone
Method in brief: as §2

[9] = system: clinical isolates of NDM producing K. pneumoniae and E. coli; experiment: Checkerboard assay, summary over NDM-producing isolates; format: cell-based; conditions: for fold decrease in the MIC value: with 16 μg mL^−1 VanNHdipi (7 μM); for fold reduction of the MIC value: with 32 μg mL^−1 VanNHdipi (14 μM), all strains
Method in brief: as §2

[10] = system: E. coli EN5141 (NDM-1, OXA-1); experiment: MIC / checkerboard assay, E. coli EN5141; format: cell-based; conditions: carbapenem alone
Method in brief: as §2

[11] = system: GFP-MinD in B. subtilis 1981; experiment: GFP-MinD localization; format: cell-based, Bacillus subtilis; conditions: at PEC (vancomycin 0.4 μM, VanNHdipi 0.16 μM)
[12] = system: MRSA; experiment: Antagonization assay with N,N'-diacetyl-L-Lys-D-Ala-D-Ala; format: cell-based, S. aureus; conditions: Staphylococcus aureus, read-out: MIC in the presence of KAA
Method in brief: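 Test compound or vancomycin was pre-incubated with N,N'-diacetyl-L-Lys-D-Ala-D-Ala (KAA) before being added to the MRSA suspension for MIC determination. MIC in the presence of KAA was compared with that without KAA.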

[13] = system: B. subtilis; experiment: MIC determination against B. subtilis; format: cell-based; conditions: Bacillus subtilis
[14] = system: B. subtilis 168; experiment: Physiologically effective concentration; format: cell-based, Bacillus subtilis
Method in brief: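 B. subtilis 168 was grown to mid-log phase (OD500 0.35) and then given different concentrations of the test compound or vancomycin. The acute effect on growth was followed by optical density. The PEC is the concentration at which growth continues at a reduced rate, expressed as a multiple of the MIC.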

[15] = system: MRSA ATCC 33591 biofilms; experiment: Activity against mature biofilms of MRSA; format: cell-based, S. aureus; conditions: 20 μM, 24 h
[16] = system: MRSA; experiment: Time-kill kinetics against exponential phase MRSA; format: cell-based, S. aureus; conditions: at MIC (vancomycin: same across concentrations)
Method in brief: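 Exponential-phase MRSA was exposed to the test compound or vancomycin at the MIC and higher multiples. Viable counts (Log CFU mL−1) were followed over time up to 24 h.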

[17] = system: B. subtilis 168; experiment: Cell wall biosynthesis inhibition assay; format: cell-based, Bacillus subtilis; conditions: at PEC (vancomycin 0.4 μM, VanNHdipi 0.16 μM)
[18] = D-Ala-D-Lac versus D-Ala-D-Ala; cited from earlier work
[19] = system: vancomycin-resistant strains (VRSA and VRE); experiment: MIC across the panel of vancomycin-resistant strains; format: cell-based, Staphylococci and Enterococci; conditions: Staphylococcus aureus
[20] = system: B. subtilis 168 newly synthesized cytosolic proteins; experiment: 2D gel-based proteome analysis with [35S]-methionine pulse labeling; format: cell-based, Bacillus subtilis; conditions: 10 min
Method in brief: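 B. subtilis 168 cultures grown to OD500 0.35 were exposed for 10 min to the test compound or vancomycin at the physiologically effective concentration. Newly synthesised cytosolic proteins were pulse-labelled with [35S]-methionine, separated by 2D gel electrophoresis and compared with untreated cells by false-colour overlay (treated red, control green). Proteins were identified by LC-MS; regulation factor is the treated/control ratio.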

[21] = system: MRSA, methicillin-resistant S. aureus (ATCC 33591); experiment: MIC determination; format: cell-based; conditions: Staphylococcus aureus, ATCC33591|MRSA

SMILES: O=C(O)c1ncsc1NS(=O)(=O)c1cccnc1 [ANT431]
- fold less active than against NDM-1 and VIM-2 [1]: at least 20 fold
- inhibitory activity [2]: sub-micromolar

SMILES: c1ccc(CNCc2ccccn2)nc1 [BPYA, bis(pyridin-2-ylmethyl)amine]
- IC50 [3]: > 40000 nM
- IC50 [4]: 1200 nM

SMILES: C[C@@H](O)[C@H]1C(=O)N2C(C(=O)O)=C(S[C@@H]3CN[C@H](CNS(N)(=O)=O)C3)[C@H](C)[C@H]12 [Doripenem]
- MIC of carbapenem [5]: 8 µg/mL
- growth inhibition [6]: no growth inhibition
- MIC of carbapenem [7]: 16 µg/mL
- MIC of carbapenem [8]: 16 µg/mL
- MIC [9]: 0.06 to 4 µg/mL
- fold decrease in the MIC value ([9]; NDM producing K. pneumoniae and E. coli): 4-16 fold
- fold reduction of the MIC value [9]: 16–32 fold
- MIC of carbapenem [10]: 8 µg/mL

SMILES: C[C@@H](O)[C@H]1C(=O)N2C(C(=O)O)=C(S[C@@H]3CN[C@H](C(=O)N(C)C)C3)[C@H](C)[C@H]12 [Meropenem]
- MIC of carbapenem [5]: 8 µg/mL
- growth inhibition [6]: did not show any growth inhibition
- MIC of carbapenem [7]: 8 µg/mL
- MIC of carbapenem [8]: 64 µg/mL
- MIC [9]: 0.06 to 4 µg/mL
- fold decrease in the MIC value ([9]; NDM-1 expressing K. pneumoniae strains): 2-8 fold
- fold reduction of the MIC value [9]: 16–32 fold
- MIC of carbapenem [10]: 2 µg/mL

SMILES: CN[C@H](CC(C)C)C(=O)N[C@H]1C(=O)N[C@@H](CC(N)=O)C(=O)N[C@H]2C(=O)N[C@H]3C(=O)N[C@H](C(=O)N[C@H](C(=O)O)c4cc(O)cc(O)c4-c4cc3ccc4O)[C@H](O)c3ccc(c(Cl)c3)Oc3cc2cc(c3O[C@@H]2O[C@H](CO)[C@@H](O)[C@H](O)[C@H]2O[C@H]2C[C@](C)(N)[C@H](O)[C@H](C)O2)Oc2ccc(cc2Cl)[C@H]1O [Vancomycin]
- MinD delocalization [11]: did not elicit any MinD protein delocalization
- MIC [12]: > 30 µM
- MIC [13]: 0.2 µM (≈ 0.29 µg/mL)
- PEC as multiple of MIC ([14]; added at OD500 0.35): 2 × MIC
- physiologically effective concentration (PEC), growth retardation ([14]; added at OD500 0.35 (mid-log phase)): 0.4 μM
- reduction in cell viability within the biofilms [15]: minimal activity
- time to complete eradication [16]: 24 h
- inhibition of cell wall biosynthesis (bubbles on cell surface) [17]: Bubble-like formations were observed
- fold reduction in binding affinity [18]: 1000 fold
- MIC [19]: > 346 µM and > 512 µg/mL
- Regulation factor (treated/control), CysC ([20]; at PEC (vancomycin 0.4 μM, VanNHdipi 0.16 μM)): 2.3 ± 0.1
- Regulation factor (treated/control), GsaB ([20]; at PEC): 2.8 ± 0.4
- Regulation factor (treated/control), Hom ([20]; at PEC): 5.0 ± 3.8
- Regulation factor (treated/control), LysA ([20]; at PEC): 2.7 ± 0.3
- Regulation factor (treated/control), MtnE ([20]; at PEC): 2.4 ± 0.3
- Regulation factor (treated/control), MurF ([20]; at PEC): 4.1 ± 1.6
- Regulation factor (treated/control), NfrA ([20]; at PEC): 3.3 ± 0.2
- Regulation factor (treated/control), RpsB ([20]; at PEC): 2.7 ± 0.3
- Regulation factor (treated/control), SdhA ([20]; at PEC): 3.3 ± 1
- Regulation factor (treated/control), ThiG ([20]; at PEC): 2.5 ± 0.1
- Regulation factor (treated/control), Udk ([20]; at PEC): 3.1 ± 0.5
- Regulation factor (treated/control), YceC ([20]; at PEC): 3.7 ± 0.9
- Regulation factor (treated/control), YoxD ([20]; at PEC): 2.9 ± 0.1
- Regulation factor (treated/control), YpuA ([20]; at PEC): 4.4 ± 0.3
- Regulation factor (treated/control), YqiG ([20]; at PEC): 5.2 ± 1.3
- Regulation factor (treated/control), YtrB ([20]; at PEC): 4.8 ± 0.5
- Regulation factor (treated/control), YtrE.2 ([20]; at PEC): 18.2 ± 8.98
- MIC [21]: 0.6 µM (≈ 0.87 µg/mL)
